Fibroblast inh: blocks proliferation of human lung fibroblasts; LL 47 human lung fibroblast viability, ATP luminescence; hits give low values; viability, % at 10 µM; 1.1% of 85,000 active;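 active = viability at or below 50% in the single dose screen; inactive = viability above 50%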;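 also: compound exposure lasted 72 h before the ATP readout; 100% = median luminescence of untreated cell-only wells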
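Times – overnight cell rest, 72 h compound treatment at 37 °C · Test system – human lung fibroblast line LL 47, low passage · Amount – 1,150 cells in each well · Controls – cell-only wells, no compound · Doses – 0.1% DMSO in all compound wells · Measured by – CellTiter-Glo luminescence · Buffer or medium – IMEM plus 15% FBS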
H69AR growth 86K: growth inhibitors of human H69AR lung tumor cells | H69AR lung tumor viability, ATP luminescence, 72 h; hits give low values | viability, % at 10 µM | 6% of 85,000 active | AID 598;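 active = viability at or below 40%; inactive = viability above 40%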;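 also: multidrug resistant small cell line overexpressing MRP-1 efflux transporter; 100% = mean luminescence of untreated control wells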
HCT116 PTEN-null: suppresses growth of cells with PTEN deletion; HCT116 PTEN-null viability, CellTiter-Glo, 60 h; hits give low values; viability, % at 10 µM; 1.2% of 140,000 active; AID 827;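 active = viability at or below a set limit, 4 SD under the median of all tested compounds, cut at about 3.7% in these data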;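 also: PTEN knockout HCT116 line with beta catenin targeted HCT116 as companion control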
Phagocyt inh: macrophage phagocytosis inhibition | J774A.1 macrophage IgG-bead phagocytosis, imaging | inhibition, % at 5 µM | 0.07% of 110,000 active | AID 1029;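 active = inhibition above the mean of the plate negative controls plus 5 SD, cut at about 13% in these data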;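 also: phagocytic index as fraction of beads internalized from green versus red external bead signal; plate controls were DMSO negative control for no effect and cytochalasin-D positive control for full effect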
bCat KO growth: beta-catenin-lacking colon tumor cell growth suppression; viability, % at 10 µM; AID 818; HCT116 beta-catenin knockout viability, CellTiter-Glo, 60 h; hits give low values; 1.5% of 140,000 active;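 active = viability at or under a set limit, the compound median less 4 SD, cut at about 6% in these data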;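 also: 0% = Hyamine 1622 control at 20 µM and 100% = untreated cell control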
HUVEC inhibit: blocks proliferation of human endothelial cells | HUVEC proliferation, CellTiter-Glo luminescence, 72 h; hits give low values | viability, % at 10 µM (by protocol) | 1.1% of 86,000 active;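 active = viability at or below 30%; inactive = viability above 30%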;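 also: 100% = median luminescence of DMSO-only cell control wells on each plate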
* marks the source's active call; other numbers are inactive results; nt = no result shown; [ ] = dose if it differs, or a comment. Only a selection was taken, and hits are over-represented in it overall.

SMILES	Fibroblast inh	H69AR growth 86K	HCT116 PTEN-null	Phagocyt inh	bCat KO growth	HUVEC inhibit
Cc1ccc(C)c(Cn2c(=O)n(CCC(=O)NCc3ccco3)c(=O)c3ccccc32)c1	76	52	58	-1	63	48
O=C(Oc1ccccc1/C=C\C(=O)c1cc2ccccc2o1)c1ccccc1	nt	nt	2.4*	-3	2.3*	nt
CCOC(=O)c1[nH]c2ccc(OC)cc2c1NC(=O)c1ccc2c(c1)OCO2	97	69	79	nt	87	90
CCOc1ccc(S(=O)(=O)N/N=C2/CC(c3ccccc3)Oc3ccccc32)cc1 (centres undefined)	nt	nt	90	0	89	nt
Cc1cc2c(cc1C)CSC(c1ccc(O)cc1)SC2	104	87	89	nt	91	99
O=C(Cn1nc(Cl)nc1Cl)c1ccc2c(c1)OCCO2	96	38*	95	0	80	83
CC(C)(C)NS(=O)(=O)c1ccc(NC(=O)C(Sc2ccccc2)c2ccccc2)cc1 (centres undefined)	nt	nt	1.6*	nt	1.6*	nt
CCCCC1CCC(/C(N)=N/O)CC1 (centres undefined)	nt	27*	91	-1	81	85
CC(=O)Nc1cc(ON=C(C)C)cc([N+](=O)[O-])c1	nt	nt	93	-3	92	nt
Cc1ccc2[nH]c(=O)c(CN(CCCN3CCOCC3)Cc3nnnn3C3CCCC3)cc2c1	89	85	92	-1	82	94
CCOc1ccccc1NC(=O)CCSc1nc2n[nH]c(C)c2c(=N)n1-c1ccccc1Cl	56	6.5*	15	nt	14	52
CCc1c(C(=O)Nc2cc(C)ccc2OC)[nH]c(C)c1C(C)=O	92	74	82	-1	78	66
COc1cccc(-c2nn(-c3ccccc3)cc2C(=O)Nc2nccs2)c1	90	36*	76	2	74	81
OC(CCCN1CCC(O)(c2ccc(Cl)cc2)CC1)c1ccc(F)cc1 (centres undefined)	88	81	0.7*	nt	0.6*	116
CCOCCCN(Cc1ccco1)C(=O)c1cc2c(=O)[nH]c3ccc(C)cc3c2s1	71	44	41	0	47	54
O=C(COC(=O)C1(c2ccc(F)cc2)CCCC1)N1CCc2ccccc21	nt	nt	93	-2	95	nt
Cc1ccc(Nc2nc(N)nc(CN3CCC(C)CC3)n2)c(C)c1	94	33*	86	nt	93	86
COCCCNC(CC(=O)Nc1ccccc1C(=O)OC)C(=O)O (centres undefined)	98	94	nt	nt	nt	105
Cc1ccc(CN2CCN(/N=C/c3ccc(C)s3)CC2)cc1	nt	nt	97	-5	95	nt
C=CCNC(=O)COc1ccc(Br)cc1Cl	107	94	98	0	97	110
CCOC(=O)N1CCC(N2CCN(S(=O)(=O)c3ccc(C)cc3)CC2)CC1	94	29*	100	1	91	92
COc1cc2c3nnc(-c4ccc(F)cc4)c-3cn(Cc3cccc(C)c3)c2cc1OC	3.2*	1.1*	74	0	82	2.3*
CCOc1ccccc1-n1c(SCC(=O)Nc2ccc(CC)cc2)nc2n[nH]c(C)c2c1=N	nt	nt	3.7*	0	5.0*	nt
CS(=O)(=O)CCC(C(=O)OCc1ccc(Cl)cc1)N1C(=O)c2ccccc2C1=O (centres undefined)	nt	nt	109	1	92	nt
CCOc1ccccc1CNC(=O)c1nn(CC)cc1[N+](=O)[O-]	nt	nt	90	-6	91	nt
SMILES	Fibroblast inh	H69AR growth 86K	HCT116 PTEN-null	Phagocyt inh	bCat KO growth	HUVEC inhibit
Oc1ccc(Nc2nc(N3CCCC3)c3ccccc3n2)cc1	2.5*	0.7*	1.8*	-1	2.0*	47
Cc1cc(SCC#N)n2nc(C)c(-c3ccc(Cl)cc3)c2n1	82	43	90	0	101	50
CCOC(=O)c1nnn(-c2nonc2N)c1-c1ccc(OC)cc1	98	103	96	-1	100	88
CCC(C)Nc1c2c(nc3c(-c4ccccc4)c(C)nn13)CCC2 (centres undefined)	97	30*	80	nt	83	94
Cc1cccc(NC(=O)c2ccc([N+](=O)[O-])o2)n1	nt	nt	2.5*	-1	3.3*	nt
CCOc1ccc(-c2cc(NC(=O)Cn3ncc4c3-c3ccccc3OC4)on2)cc1OCC	94	30*	91	0	82	50
Cc1ccc(C)c(-c2nnc(OCC(=O)Nc3cc(C)on3)c3ccccc23)c1	100	91	91	-2	87	92
COc1cccc(C(=O)CSc2nnc(-c3cc(OC)cc(OC)c3)o2)c1	97	8.7*	100	-3	97	24*
COc1ccc2c(CC(=O)NC3CCCc4ccccc43)coc2c1 (centres undefined)	nt	nt	96	-9	88	nt
Cc1oc(-c2cccc(Cl)c2)nc1CN1CCC(C(=O)N2CCN(c3ccccn3)CC2)CC1	74	33*	nt	nt	nt	35
Cc1c(C(=O)Nc2ccc3c(c2)OCCO3)sc2nc(-c3ccccc3)cn12	85	38*	21	nt	14	51
COc1ccc(CN(C)C2c3ccccc3-c3ccccc32)cc1	nt	nt	33	-10	43	nt
COc1cccc(/C=N\n2c(C)nnc2C)c1OC	nt	nt	95	-4	98	nt
CCOC(=O)c1nn(-c2ccc(F)cc2)c2c1CC/C2=C/c1ccccc1	nt	nt	70	-7	59	nt
Cc1cc2c(s1)CCCCC(=O)N2	nt	nt	99	nt	98	nt
CCCCCOc1ccc(CSC(=N)N)cc1[N+](=O)[O-]	nt	nt	1.3*	0	1.9*	nt
Cc1cccc(-n2ncc3c(N4CCC5(CC4)OCCO5)ncnc32)c1	88	33*	nt	nt	nt	115
O=S(=O)(NCCO)c1cccc2cccnc12	104	91	105	50*[artifact]	96	99
COC(=O)c1cc(=O)nc2sc(-c3cccs3)nn12	99	104	108	1	95	95
CCOc1ccc2cc(C#N)c(SCC(=O)NC(C)CC)nc2c1 (centres undefined)	102	29*	93	0	95	68
Cc1cc(Cl)c(S(=O)(=O)N2CCCCCC2)cc1OCC(N)=O	94	107	66	-4	78	86
O=C1CNC(=O)/C1=C/c1ccc(O)cc1	nt	nt	100	nt	105	nt
CCC(C(=O)N1CCc2ccccc2C1)n1nc(C)n2c(cc3occc32)c1=O (centres undefined)	nt	nt	92	-1	106	nt

Source: PubChem BioAssay (several laboratories)
